Reference: ChEMBL document CHEMBL3259809, “Oxazolidinone derivatives: cytoxazone-linezolid hybrids induces apoptosis and senescence in DU145 prostate cancer cells” (Eur J Med Chem, 2014)
Active and inactive are the calls of the source. The calls are words filed in the database; no cut-off is given here.

Columns and labels:
A549 = assay: Cytotoxicity against human A549 cells; type: functional, cell-based
Outline: (§1)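 SRB assay. 5000 cells/well were seeded in medium with 10% serum and left 18-20 h at 5% CO2 to adhere. Final compound 0 to 100 μM for 48 h at 37 °C; DMSO vehicle, doxorubicin positive control. Cells fixed in 10% TCA 1 h at 4 °C, stained 30 min with 0.057% SRB, washed with 1% acetic acid. Dye solubilised in 10 mM Tris base, A510 read, IC50 derived.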

DU-145 [1] = assay: Cytotoxicity against human DU145 cells; type: functional, cell-based; outline: as §1
HeLa = assay: Cytotoxicity against human HeLa cells; type: functional, cell-based; outline: as §1
MCF7 = assay: Cytotoxicity against human MCF7 cells; type: functional, cell-based; outline: as §1
DU-145 [2] = assay: Cytotoxicity against human DU145 cells assessed as change in cell morphology at 5 to 25 uM after 48 hrs by microscopic analysis; type: functional, cell-based
Outline: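 DU145 cells seeded in 24-well plates and left 18-20 h, then exposed to increasing concentrations for 48 h with a DMSO comparison. Morphology examined and imaged by light microscopy.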

DU-145 [3] = assay: Cytotoxicity against human DU145 cells assessed as inhibition of colony formation on soft agar media after 9 days by crystal violet staining-based microscopic analysis; type: functional, cell-based
Outline: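 Soft agar assay. Base layer was 0.5% agar in growth medium with 10% serum. On top, 2.5×10^4 DU145 cells were set in 0.35% agar containing compound (0–25 μM). Medium plus compound replenished every 3 days for 9 days. Stained with 0.005% crystal violet, then colonies photographed and counted under a microscope.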

DU-145 [4] = assay: Cell cycle arrest in human DU145 cells assessed as accumulation at G0/G1 phase at 5 uM after 48 hrs by propidium iodide staining-based flow cytometric analysis (reference value: 70.54%); type: functional
DU-145 [5] = assay: Cell cycle arrest in human DU145 cells assessed as accumulation at G0/G1 phase at 10 uM after 48 hrs by propidium iodide staining-based flow cytometric analysis (reference value: 70.54%); type: functional
DU-145 [6] = assay: Cell cycle arrest in human DU145 cells assessed as accumulation at G0/G1 phase at 15 uM after 48 hrs by propidium iodide staining-based flow cytometric analysis (reference value: 70.54%); type: functional
DU-145 [7] = assay: Cell cycle arrest in human DU145 cells assessed as accumulation at G0/G1 phase at 20 uM after 48 hrs by propidium iodide staining-based flow cytometric analysis (reference value: 70.54%); type: functional
DU-145 [8] = assay: Cell cycle arrest in human DU145 cells assessed as accumulation at G0/G1 phase at 25 uM after 48 hrs by propidium iodide staining-based flow cytometric analysis (reference value: 70.54%); type: functional
DU-145 [9] = assay: Cell cycle arrest in human DU145 cells assessed as accumulation at S phase at 5 uM after 48 hrs by propidium iodide staining-based flow cytometric analysis (reference value: 5.77%); type: functional
DU-145 [10] = assay: Cell cycle arrest in human DU145 cells assessed as accumulation at S phase at 10 uM after 48 hrs by propidium iodide staining-based flow cytometric analysis (reference value: 5.77%); type: functional
DU-145 [11] = assay: Cell cycle arrest in human DU145 cells assessed as accumulation at S phase at 15 uM after 48 hrs by propidium iodide staining-based flow cytometric analysis (reference value: 5.77%); type: functional
DU-145 [12] = assay: Cell cycle arrest in human DU145 cells assessed as accumulation at S phase at 20 uM after 48 hrs by propidium iodide staining-based flow cytometric analysis (reference value: 5.77%); type: functional
DU-145 [13] = assay: Cell cycle arrest in human DU145 cells assessed as accumulation at S phase at 25 uM after 48 hrs by propidium iodide staining-based flow cytometric analysis (reference value: 5.77%); type: functional
DU-145 [14] = assay: Cell cycle arrest in human DU145 cells assessed as accumulation at G2/M phase at 5 uM after 48 hrs by propidium iodide staining-based flow cytometric analysis (reference value: 23.09%); type: functional
DU-145 [15] = assay: Cell cycle arrest in human DU145 cells assessed as accumulation at G2/M phase at 10 uM after 48 hrs by propidium iodide staining-based flow cytometric analysis (reference value: 23.09%); type: functional
DU-145 [16] = assay: Cell cycle arrest in human DU145 cells assessed as accumulation at G2/M phase at 15 uM after 48 hrs by propidium iodide staining-based flow cytometric analysis (reference value: 23.09%); type: functional
DU-145 [17] = assay: Cell cycle arrest in human DU145 cells assessed as accumulation at G2/M phase at 20 uM after 48 hrs by propidium iodide staining-based flow cytometric analysis (reference value: 23.09%); type: functional
DU-145 [18] = assay: Cell cycle arrest in human DU145 cells assessed as accumulation at G2/M phase at 25 uM after 48 hrs by propidium iodide staining-based flow cytometric analysis (reference value: 23.09%); type: functional
DU-145 [19] = assay: Induction of apoptosis in human DU145 cells assessed as caspase-3 activation using Ac-DEVD-AMC as substrate after 48 hrs by fluorometric analysis; type: functional, cell-based
Outline: (§2)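 DU145 exposed to several concentrations for 48 h; DMSO negative, doxorubicin positive control. Cells lysed in 50 mM HEPES, 5 mM CHAPS, 5 mM DTT, pH 7.5. Lysate incubated with substrate in 20 mM HEPES pH 7.5, 0.1% CHAPS, 2 mM EDTA, 5 mM DTT for 2 h at 37 °C. AMC read at ex/em 380/460 nm (caspase-3), AFC at 400/505 nm (caspase-9). Values normalised to Bradford protein and expressed relative to DMSO; triplicates, means.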

DU-145 [20] = assay: Induction of apoptosis in human DU145 cells assessed as caspase-9 activation using Ac-LEHD-AFC as substrate after 48 hrs by fluorometric analysis; type: functional, cell-based; outline: as §2
DU-145 [21] = assay: Induction of apoptosis in human DU145 cells assessed as change in mitochondrial membrane potential at 8.5 to 20 uM after 24 hrs by JC-1 dye-based assay; type: functional, cell-based
Outline: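 DU145 seeded in 24-well plates and left 18 h at 37 °C, 5% CO2, then treated for 24 h, DMSO control. Stained with JC-1 working solution (stock mixed 1:1 with growth medium) for 20 min at 37 °C. Washed twice with medium, then red (aggregate) versus green (monomer) fluorescence viewed by microscopy.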

DU-145 [22] = assay: Induction of senescence in human DU145 cells at 5 to 25 uM after 48 hrs by SA-beta-gal staining-based microscopic analysis; type: functional, cell-based
Outline: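 DU145 in 24-well plates treated for 48 h. Cells washed with PBS and fixed 5 min at room temperature in 2% formaldehyde/0.2% glutaraldehyde. Stained overnight at 37 °C in 40 mM citric acid/Na phosphate (pH 6.0), 5 mM each ferro- and ferricyanide, 150 mM NaCl, 2 mM MgCl2, 1 mg/ml X-gal. Positive cells observed and photographed by microscopy.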

CC[C@H]1OC(=O)N(c2ccc(N3CCOCC3)c(F)c2)[C@@H]1c1ccc(OC)cc1
IC50 (A549): 13.4 µM | IC50 (DU-145 [1]): 9.47 µM | IC50 (HeLa): 23.3 µM | IC50 (MCF7): > 100 µM | Activity (DU-145 [2]): Active | inhibition (DU-145 [3]): Dose-dependent effect | Activity (DU-145 [4]): 75.65% | Activity (DU-145 [5]): 75.29% | Activity (DU-145 [6]): 79.14% | Activity (DU-145 [7]): 80.5% | Activity (DU-145 [8]): 91.11% | Activity (DU-145 [9]): 4.61% | Activity (DU-145 [10]): 3.85% | Activity (DU-145 [11]): 3.56% | Activity (DU-145 [12]): 1.93% | Activity (DU-145 [13]): 0.79% | Activity (DU-145 [14]): 19.45% | Activity (DU-145 [15]): 20.49% | Activity (DU-145 [16]): 16.7% | Activity (DU-145 [17]): 16.19% | Activity (DU-145 [18]): 6.54% | Activity (DU-145 [19]): Dose-dependent effect | Activity (DU-145 [20]): Dose-dependent effect | Activity (DU-145 [21]): Active | Activity (DU-145 [22]): Active

C=CC(=O)OCCC(=O)OC[C@@H]1OC(=O)N(c2ccc(N3CCOCC3)c(F)c2)[C@@H]1c1ccc(OC)cc1
IC50 (A549): 42.4 µM | IC50 (DU-145 [1]): 31.8 µM | IC50 (HeLa): 28.6 µM | IC50 (MCF7): 61.5 µM

COc1ccc([C@@H]2[C@@H](COC(=O)c3ccccc3)OC(=O)N2c2ccc(N3CCOCC3)c(F)c2)cc1
IC50 (A549): 23.9 µM | IC50 (DU-145 [1]): 21.1 µM | IC50 (HeLa): 57.6 µM | IC50 (MCF7): 74 µM

C=C[C@H]1OC(=O)N(c2ccc(N3CCOCC3)c(F)c2)[C@@H]1c1ccc(OC)cc1
IC50 (A549): 24.4 µM | IC50 (DU-145 [1]): 48.2 µM | IC50 (HeLa): 48.6 µM | IC50 (MCF7): 70 µM

COc1ccc([C@H]2NC(=O)O[C@@H]2CO)cc1
IC50 (A549): 31.2 µM | IC50 (DU-145 [1]): 40.6 µM | IC50 (HeLa): 56.7 µM | IC50 (MCF7): > 100 µM

COc1ccc([C@@H]2[C@@H](CO)OC(=O)N2c2ccc(N3CCOCC3)c(F)c2)cc1
IC50 (A549): 24.6 µM | IC50 (DU-145 [1]): 24.9 µM | IC50 (HeLa): 86.6 µM | IC50 (MCF7): > 100 µM

COc1cccc2c1C(=O)c1c(O)c3c(c(O)c1C2=O)C[C@@](O)(C(=O)CO)C[C@@H]3O[C@H]1C[C@H](N)[C@H](O)[C@H](C)O1 [DOXORUBICIN]
IC50 (A549): 8.4 µM | IC50 (DU-145 [1]): 6.7 µM | IC50 (HeLa): 10.9 µM

COc1ccc([C@H]2NC(=O)O[C@H]2CO)cc1
IC50 (A549): 25.5 µM | IC50 (DU-145 [1]): 46.5 µM | IC50 (HeLa): 26 µM | IC50 (MCF7): 82.4 µM

C=C[C@H]1OC(=O)N[C@@H]1c1ccc(OC)cc1
IC50 (A549): 21.3 µM | IC50 (DU-145 [1]): 32.8 µM | IC50 (HeLa): 39.8 µM | IC50 (MCF7): > 100 µM

C=CC(=O)OCCC(=O)OC[C@H]1OC(=O)N(c2ccc(N3CCOCC3)c(F)c2)[C@@H]1c1ccc(OC)cc1
IC50 (A549): 14.2 µM | IC50 (DU-145 [1]): 8.69 µM | IC50 (HeLa): 42.7 µM | IC50 (MCF7): 38.2 µM

COc1ccc([C@@H]2[C@@H](CCO)OC(=O)N2c2ccc(N3CCOCC3)c(F)c2)cc1
IC50 (A549): 30.3 µM | IC50 (DU-145 [1]): 69.5 µM | IC50 (HeLa): 43.2 µM | IC50 (MCF7): > 100 µM

COc1ccc([C@@H]2[C@H](CO)OC(=O)N2c2ccc(N3CCOCC3)c(F)c2)cc1
IC50 (A549): 43.2 µM | IC50 (DU-145 [1]): 38.5 µM | IC50 (HeLa): 35.9 µM | IC50 (MCF7): 36.1 µM

COc1ccc([C@@H]2[C@H](COC(=O)c3ccccc3)OC(=O)N2c2ccc(N3CCOCC3)c(F)c2)cc1
IC50 (A549): 24.8 µM | IC50 (DU-145 [1]): 30.8 µM | IC50 (HeLa): 19.2 µM | IC50 (MCF7): 69.4 µM

COc1ccc([C@@H]2[C@@H](CN)OC(=O)N2c2ccc(N3CCOCC3)c(F)c2)cc1
IC50 (A549): 21.2 µM | IC50 (DU-145 [1]): 33 µM | IC50 (HeLa): > 100 µM | IC50 (MCF7): > 100 µM

COc1ccc([C@@H]2[C@@H](CNC(C)=O)OC(=O)N2c2ccc(N3CCOCC3)c(F)c2)cc1
IC50 (A549): 54.4 µM | IC50 (DU-145 [1]): 26.8 µM | IC50 (HeLa): 51.3 µM | IC50 (MCF7): > 100 µM
